# From paper PMC3062473 (ChemMedChem, 2010)
# Experiments:
# caspase 1 [1] = target: T1, caspase 1 (Homo sapiens, UniProt P29466); test: Caspase 1 fluorescence assay, Ac-LEHD-AMC substrate, 2 nM enzyme; assay type: biochemical
# T1 sequence (P29466 120-297 limits assumed): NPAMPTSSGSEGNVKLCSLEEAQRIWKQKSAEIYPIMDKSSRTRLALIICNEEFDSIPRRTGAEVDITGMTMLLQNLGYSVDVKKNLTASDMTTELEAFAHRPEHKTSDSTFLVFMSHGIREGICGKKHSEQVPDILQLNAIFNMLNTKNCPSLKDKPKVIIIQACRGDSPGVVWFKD
# T1 sequence (P29466 317-404 limits assumed): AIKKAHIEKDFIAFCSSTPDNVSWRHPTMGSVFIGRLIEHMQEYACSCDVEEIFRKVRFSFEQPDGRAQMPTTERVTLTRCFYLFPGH
# In short: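 Compound added from DMSO as a 12-point duplicate titration (0.65 pM to 57.5 μM) and preincubated 15 min at RT. Then 5 μM Ac-LEHD-AMC final was added and the initial rate followed 20 min at RT (ex 340/em 450 nm). Percent inhibition was taken against median uninhibited and uncatalyzed controls, with a four-parameter Hill fit.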
# caspase 1 [2] = target: T1, caspase 1; test: Reaction Biology caspase panel; assay type: biochemical
# Caspase 3 = target: T2, Caspase 3 (Homo sapiens, UniProt P42574); test: Reaction Biology caspase panel; assay type: biochemical
# T2 sequence (P42574 29-175 limits assumed): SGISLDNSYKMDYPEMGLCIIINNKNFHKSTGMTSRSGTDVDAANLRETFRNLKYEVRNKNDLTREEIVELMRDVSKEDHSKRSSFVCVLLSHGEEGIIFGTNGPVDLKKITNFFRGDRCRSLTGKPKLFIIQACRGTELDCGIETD
# T2 sequence (P42574 176-277 limits assumed): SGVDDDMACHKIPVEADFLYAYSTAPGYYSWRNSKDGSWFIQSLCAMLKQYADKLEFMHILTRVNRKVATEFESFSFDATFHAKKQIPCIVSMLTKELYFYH
# Caspase 4 = target: T3, Caspase 4 (Homo sapiens, UniProt P49662); test: Reaction Biology caspase panel; assay type: biochemical
# T3 sequence (P49662 81-270 limits assumed): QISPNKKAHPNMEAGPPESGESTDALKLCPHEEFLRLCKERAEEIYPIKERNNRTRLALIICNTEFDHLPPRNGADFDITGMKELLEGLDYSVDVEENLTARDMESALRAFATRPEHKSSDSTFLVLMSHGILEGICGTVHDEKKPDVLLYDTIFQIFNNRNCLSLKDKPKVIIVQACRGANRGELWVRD
# T3 sequence (P49662 290-377 limits assumed): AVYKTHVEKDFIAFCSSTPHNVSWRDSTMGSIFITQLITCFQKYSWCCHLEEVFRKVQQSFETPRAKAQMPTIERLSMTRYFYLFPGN
# Caspase 5 = target: T4, Caspase 5 (Homo sapiens, UniProt P51878); test: Reaction Biology caspase panel; assay type: biochemical
# T4 sequence (P51878 137-327 limits assumed): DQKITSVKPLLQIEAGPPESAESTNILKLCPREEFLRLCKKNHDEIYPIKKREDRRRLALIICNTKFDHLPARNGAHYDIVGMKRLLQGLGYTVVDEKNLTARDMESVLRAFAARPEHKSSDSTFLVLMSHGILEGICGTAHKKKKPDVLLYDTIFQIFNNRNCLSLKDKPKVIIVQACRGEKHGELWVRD
# T4 sequence (P51878 347-434 limits assumed): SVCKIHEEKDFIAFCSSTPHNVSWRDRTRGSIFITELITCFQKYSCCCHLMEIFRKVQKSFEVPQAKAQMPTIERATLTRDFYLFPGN
# Caspase 6 = target: T5, Caspase 6 (Homo sapiens, UniProt P55212); test: Reaction Biology caspase panel; assay type: biochemical
# T5 sequence (P55212 24-179 limits assumed): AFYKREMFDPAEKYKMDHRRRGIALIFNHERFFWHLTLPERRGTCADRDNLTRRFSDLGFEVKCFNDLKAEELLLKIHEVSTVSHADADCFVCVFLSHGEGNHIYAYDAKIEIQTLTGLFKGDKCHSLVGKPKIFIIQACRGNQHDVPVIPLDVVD
# T5 sequence (P55212 194-293 limits assumed): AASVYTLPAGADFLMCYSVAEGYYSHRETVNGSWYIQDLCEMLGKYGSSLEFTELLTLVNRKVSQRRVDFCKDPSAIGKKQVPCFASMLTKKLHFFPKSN
# Caspase 7 = target: T6, Caspase 7 (Homo sapiens, UniProt P55210); test: Reaction Biology caspase panel; assay type: biochemical
# T6 sequence (P55210 24-198 limits assumed): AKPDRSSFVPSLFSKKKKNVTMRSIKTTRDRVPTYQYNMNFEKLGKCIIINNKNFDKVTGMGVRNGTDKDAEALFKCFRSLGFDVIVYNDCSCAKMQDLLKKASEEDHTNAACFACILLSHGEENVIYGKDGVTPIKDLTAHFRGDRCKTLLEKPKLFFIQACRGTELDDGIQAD
# T6 sequence (P55210 207-303 limits assumed): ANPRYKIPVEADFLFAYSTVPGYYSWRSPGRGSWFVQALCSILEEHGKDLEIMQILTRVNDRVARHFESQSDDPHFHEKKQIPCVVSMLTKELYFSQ
# Caspase 8 = Caspase 8 (Homo sapiens, UniProt Q14790); test: Reaction Biology caspase panel; assay type: biochemical
# Sequence of Caspase 8 (Q14790 217-374 limits assumed): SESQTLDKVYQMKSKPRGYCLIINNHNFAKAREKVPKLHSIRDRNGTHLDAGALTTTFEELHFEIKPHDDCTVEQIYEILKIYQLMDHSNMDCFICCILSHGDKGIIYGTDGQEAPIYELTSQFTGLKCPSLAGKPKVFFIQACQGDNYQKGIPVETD
# Sequence of Caspase 8 (Q14790 385-479 limits assumed): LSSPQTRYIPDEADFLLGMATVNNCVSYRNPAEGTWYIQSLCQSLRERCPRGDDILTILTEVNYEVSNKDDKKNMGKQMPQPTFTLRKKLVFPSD
# Caspase 9 = target: T7, Caspase 9 (Homo sapiens, UniProt P55211); test: Reaction Biology caspase panel; assay type: biochemical
# T7 sequence (P55211 1-315 limits assumed): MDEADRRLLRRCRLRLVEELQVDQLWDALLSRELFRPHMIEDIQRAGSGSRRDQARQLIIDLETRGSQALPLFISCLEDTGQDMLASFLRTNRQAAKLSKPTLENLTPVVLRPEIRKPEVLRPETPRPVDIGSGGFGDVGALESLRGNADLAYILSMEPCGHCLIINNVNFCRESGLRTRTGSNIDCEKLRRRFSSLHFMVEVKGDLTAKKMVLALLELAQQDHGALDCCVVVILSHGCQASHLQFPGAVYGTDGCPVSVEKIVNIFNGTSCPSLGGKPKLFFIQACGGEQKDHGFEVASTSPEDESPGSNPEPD
# T7 sequence (P55211 331-416 limits assumed): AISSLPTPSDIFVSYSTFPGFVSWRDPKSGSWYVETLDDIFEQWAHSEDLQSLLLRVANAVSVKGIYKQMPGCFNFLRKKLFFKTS
# Caspase 10 = target: T8, Caspase 10 (Homo sapiens, UniProt Q92851); test: Reaction Biology caspase panel; assay type: biochemical
# T8 sequence (Q92851 220-415 limits assumed): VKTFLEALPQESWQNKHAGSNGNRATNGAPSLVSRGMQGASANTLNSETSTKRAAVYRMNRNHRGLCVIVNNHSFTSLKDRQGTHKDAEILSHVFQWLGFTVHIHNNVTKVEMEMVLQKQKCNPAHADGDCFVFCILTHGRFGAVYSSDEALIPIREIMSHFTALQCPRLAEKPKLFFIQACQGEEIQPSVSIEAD
# T8 sequence (Q92851 416-521 limits assumed): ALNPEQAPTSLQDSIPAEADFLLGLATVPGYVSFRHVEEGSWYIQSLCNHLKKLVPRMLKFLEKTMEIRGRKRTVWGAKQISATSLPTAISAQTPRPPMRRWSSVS
# Caspase 14 = target: T9, Caspase 14 (Homo sapiens, UniProt P31944); test: Reaction Biology caspase panel; assay type: biochemical
# T9 sequence (P31944 6-146 limits assumed): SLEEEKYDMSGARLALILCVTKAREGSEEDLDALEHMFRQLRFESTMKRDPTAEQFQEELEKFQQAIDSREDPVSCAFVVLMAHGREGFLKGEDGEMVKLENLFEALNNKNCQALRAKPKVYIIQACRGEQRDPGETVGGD
# T9 sequence (P31944 153-242 limits assumed): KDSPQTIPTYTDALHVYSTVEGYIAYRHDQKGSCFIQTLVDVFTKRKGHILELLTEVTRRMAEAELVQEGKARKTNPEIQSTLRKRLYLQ
# [3] = Aqueous degradation study by LCMS over 96 hours; assay type: physicochemical; details: for aqueous stability (in words): up to 96 hours
# [4] = Bi-directional Caco-2 permeability; assay type: in vitro ADME; details: human
# In short: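 Contract-lab bidirectional Caco-2 permeability. Run as three separate experiments, each with two separate internal control groups.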
# [5] = Plasma protein binding, equilibrium dialysis in 100% plasma; assay type: in vitro ADME, human; details: human, plasma (100%)
# Microsomal stability = assay type: in vitro ADME, human; details: for microsomal CLint / half-life: human, liver microsomes; for half-life: Microsomal Stability t1/2, human liver microsomes
# In short: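 Human microsomal stability, profiled by a contract lab alongside internal control compounds. Includes minus-NADPH and minus-compound control incubations.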
# Pgp = Pgp (Homo sapiens, UniProt P08183); test: Caco-2 permeability in the presence of verapamil; assay type: in vitro ADME; details: Caco-2 control experiment with verapamil
# Sequence of Pgp (P08183 whole entry): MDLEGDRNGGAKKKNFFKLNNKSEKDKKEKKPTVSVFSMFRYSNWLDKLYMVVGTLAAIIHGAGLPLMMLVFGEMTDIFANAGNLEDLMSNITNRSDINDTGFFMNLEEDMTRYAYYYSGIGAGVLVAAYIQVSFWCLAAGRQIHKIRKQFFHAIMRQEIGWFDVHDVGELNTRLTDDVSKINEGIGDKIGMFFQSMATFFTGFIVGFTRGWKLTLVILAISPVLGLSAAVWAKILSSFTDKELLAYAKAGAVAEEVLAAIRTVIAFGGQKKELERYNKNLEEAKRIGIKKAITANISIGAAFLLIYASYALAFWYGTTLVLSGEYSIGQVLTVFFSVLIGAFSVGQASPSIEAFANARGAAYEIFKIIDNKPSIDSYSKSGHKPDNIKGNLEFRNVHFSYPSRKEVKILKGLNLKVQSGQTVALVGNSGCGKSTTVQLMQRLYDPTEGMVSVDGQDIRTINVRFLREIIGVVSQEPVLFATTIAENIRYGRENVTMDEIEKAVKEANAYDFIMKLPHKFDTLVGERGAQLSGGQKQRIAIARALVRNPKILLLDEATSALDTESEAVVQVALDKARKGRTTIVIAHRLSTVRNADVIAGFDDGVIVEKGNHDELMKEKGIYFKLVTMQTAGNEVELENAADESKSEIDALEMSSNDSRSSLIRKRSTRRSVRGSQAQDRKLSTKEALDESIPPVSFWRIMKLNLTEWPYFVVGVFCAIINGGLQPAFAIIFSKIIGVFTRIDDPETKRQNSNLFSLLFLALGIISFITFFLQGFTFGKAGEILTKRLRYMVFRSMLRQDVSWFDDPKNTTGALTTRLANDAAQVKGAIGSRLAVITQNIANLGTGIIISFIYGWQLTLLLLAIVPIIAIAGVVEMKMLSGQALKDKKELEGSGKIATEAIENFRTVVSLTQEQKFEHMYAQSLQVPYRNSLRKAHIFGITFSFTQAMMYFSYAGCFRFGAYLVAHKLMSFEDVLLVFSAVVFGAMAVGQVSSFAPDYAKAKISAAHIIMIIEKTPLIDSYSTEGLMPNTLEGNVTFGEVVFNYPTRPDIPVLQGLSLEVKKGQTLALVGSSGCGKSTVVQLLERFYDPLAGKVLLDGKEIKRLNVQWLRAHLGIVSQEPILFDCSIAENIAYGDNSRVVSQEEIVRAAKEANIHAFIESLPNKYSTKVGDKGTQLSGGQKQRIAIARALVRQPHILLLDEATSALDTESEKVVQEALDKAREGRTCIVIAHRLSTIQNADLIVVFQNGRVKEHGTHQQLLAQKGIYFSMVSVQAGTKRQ
SMILES,IC50 (caspase 1 [1]) [nM],IC50 (caspase 1 [2]) [nM],IC50 (Caspase 3) [nM],IC50 (Caspase 4) [nM],IC50 (Caspase 5) [nM],IC50 (Caspase 6) [nM],IC50 (Caspase 7) [nM],IC50 (Caspase 8) [nM],IC50 (Caspase 9) [nM],IC50 (Caspase 10) [nM],IC50 (Caspase 14) [nM],aqueous stability (in words) ([3]; acidic (pH 2)),aqueous stability (in words) ([3]; basic (pH 8)),aqueous stability (in words) ([3]; neutral (pH 7)),Papp A→B [4] [×10⁻⁶ cm/s],Papp B→A [4] [×10⁻⁶ cm/s],fraction unbound [5],microsomal CLint (Microsomal stability) [µL/min/mg],half-life (Microsomal stability) [h],substrate for Pgp efflux (Pgp),other results
"CC(C)(C)[C@H](NC(=O)c1ccc(N)c(Cl)c1)C(=O)N1CCC[C@H]1C(=O)N[C@H](C#N)Cc1nnn[nH]1 [Compound 16, (S)-1-((S)-2-(4-amino-3-chlorobenzamido)-3,3-dimethylbutanoyl)-N-((S)-1-cyano-2-(1H-tetrazol-5-yl)ethyl)pyrrolidine-2-carboxamide]",20.4,2.58,> 10000,1380,1300,> 10000,> 10000,> 10000,91.5,> 10000,> 10000,resistant to degradation,resistant to degradation,resistant to degradation,0.13,0.193,0.243,9.38,2.47,,
"CC(=O)N[C@@H](CC(=O)O)C(=O)N[C@@H](CCC(=O)O)C(=O)N[C@H](C(=O)N[C@H](C=O)CC(=O)O)C(C)C [Ac-DEVD-CHO, reference compound]",,,,,,122,3.54,,,,,,,,,,,,,,
"CCO[C@@H]1OC(=O)C[C@@H]1NC(=O)[C@@H]1CCCN1C(=O)[C@@H](NC(=O)c1ccc(N)c(Cl)c1)C(C)(C)C [Compound 1, reference compound]",,,,,,,,,,,,,,moderate degradation,0.797,32.7,0.006,0.147,,substrates for Pgp efflux,"degradation ([3]; pH 2, after 3.5 hours): 40%; compound decomposed ([3]; water (pH 7), after 48 hours): over 50%; Microsomal Stability t1/2 (Microsomal stability; human liver microsomes, listed as VX-765): 157.2 h"

# The next lines start with results.
IC50 (caspase 1 [1]) [nM],IC50 (caspase 1 [2]) [nM],IC50 (Caspase 3) [nM],IC50 (Caspase 4) [nM],IC50 (Caspase 5) [nM],IC50 (Caspase 6) [nM],IC50 (Caspase 7) [nM],IC50 (Caspase 8) [nM],IC50 (Caspase 9) [nM],IC50 (Caspase 10) [nM],IC50 (Caspase 14) [nM],aqueous stability (in words) ([3]; acidic (pH 2)),aqueous stability (in words) ([3]; basic (pH 8)),aqueous stability (in words) ([3]; neutral (pH 7)),Papp A→B [4] [×10⁻⁶ cm/s],Papp B→A [4] [×10⁻⁶ cm/s],fraction unbound [5],microsomal CLint (Microsomal stability) [µL/min/mg],half-life (Microsomal stability) [h],substrate for Pgp efflux (Pgp),SMILES,other results
0.316,0.023,> 10000,13.8,3.6,> 10000,> 10000,25.2,2.17,89.7,801,moderate to good,exceedingly stable,moderate to good,0.144,0.06,0.431,10.3,2.23,,"CC(C)(C)[C@H](NC(=O)c1ccc(N)c(Cl)c1)C(=O)N1CCC[C@H]1C(=O)N[C@H](C#N)CC(=O)O [Compound 4, (S)-3-((S)-1-((S)-2-(4-amino-3-chlorobenzamido)-3,3-dimethylbutanoyl)pyrrolidine-2-carboxamido)-3-cyanopropanoic acid]","Ki (caspase 1 [1]): 0.4 nM; degradation ([3]; acidic (pH 2), after 72 hours): 50%; degradation ([3]; neutral (pH 7), after 72 hours): 50%"
145,43.4,> 10000,> 10000,1570,> 10000,> 10000,> 10000,1610,> 10000,> 10000,exceptionally stable,,exceptionally stable,0.445,9.59,0.071,27.4,0.845,substrates for Pgp efflux,"CCOC(=O)C[C@@H](C#N)NC(=O)[C@@H]1CCCN1C(=O)[C@@H](NC(=O)c1ccc(N)c(Cl)c1)C(C)(C)C [Compound 3, (S)-ethyl 3-((S)-1-((S)-2-(4-amino-3-chlorobenzamido)-3,3-dimethylbutanoyl)pyrrolidine-2-carboxamido)-3-cyanopropanoate]","degradation (in words) ([3]; basic (pH 8), after 22 hours): fully degraded; degradation in liver microsomes without NADPH (Microsomal stability; without NADPH as a cofactor): slight degree of degradation"
